Experiments:
[1] = Second-order rate constant for acyl-interchange reactions between glutathione and the compound; format: ADME
Outline: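 Cell-free reaction with glutathione in 0.1 M potassium phosphate, pH 7.5, 5% ethanol, 25 °C. Under pseudo-first-order conditions (≥10-fold glutathione excess), derived from the first-order loss of reactants followed spectrophotometrically. For the slow ester analogue, taken instead from the initial rate of product appearance (~0.1% reaction) with 15-fold glutathione excess, followed by reverse-phase HPLC.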

[2] = tested on: L1210; experiment: Concentration producing 100% tumor growth inhibition of L1210 cells; format: functional; conditions: Mus musculus
Outline: (§1)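 Murine L1210 leukemia cells (NCI tumor repository) in log phase, kept in RPMI 1640 with […], 10% heat-inactivated fetal calf serum and gentamycin (10 µg/mL), 37 °C, 5% CO2. Seeded at 5000 cells/well with at least five drug levels in triplicate. Fresh drug added every 12 h. Cell density counted by Coulter Counter after 48 h. Percentage growth taken against time-zero and no-drug counts. Values interpolated from dose-response curves; mean and SD of three experiments on different days.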

[3] = tested on: L1210; experiment: Rate constant from the plots of initial rates of disappearance of the drug inside L1210 cells versus extracellular concentration of prodrug.; format: functional, Mus musculus; conditions: in the assay text read “appearance” for “disappearance”
Outline: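 L1210 suspensions (~1.5 × 10^6 cells/mL) in RPMI 1640/10% heat-inactivated FCS with gentamycin, 37 °C, were given fixed prodrug levels. Aliquots taken over time were spun through silicone oil. Pellets were extracted with 70% ethanol and the glutathione conjugate was measured by C18 reverse-phase HPLC at 260 nm against standard curves. The constant is the slope of initial intracellular appearance rate versus extracellular prodrug concentration.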

[4] = tested on: L1210; experiment: Concentration producing 50% growth inhibition of L1210 cells; format: functional; conditions: Mus musculus; outline: as §1
[5] = tested on: L1210; experiment: Concentration required to kill 50% L1210 cells; format: ADME, cell-based; conditions: mouse
Outline: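 Mouse L1210 leukemia cells in log growth, RPMI 1640 with 10% heat-inactivated fetal calf serum and gentamycin (10 µg/mL), 37 °C, 5% CO2. Seeded at 5000 cells/well with at least five drug levels in triplicate. Fresh drug added every 12 h. Cell density counted by Coulter Counter after 48 h, viability by trypan blue. LC50 (50% cell killing) interpolated from dose-response curve; three experiments on different days.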

**Q.** Which k2 [1] does the source give for CC[S+]([O-])C(=O)N(C)c1ccc(Cl)cc1 (stereo unspecified) here?
**A.** The k2 was 2.33 M⁻¹ s⁻¹.

**Q.** Which results are given for CC[S+]([O-])C(=O)N(O)c1ccc(Cl)cc1 (stereo unspecified)?
**A.** TGI [2]: 3.9 µM; Rate constant [3]: 1.41 min⁻¹; k2 [1]: 30.7 M⁻¹ s⁻¹; GI50 [4]: 0.5 µM; LC50 [5]: 13 µM

**Q.** With CC[S+]([O-])C(=O)N(C)O (stereo unspecified) as the compound, how does the k2 [1] read?
**A.** The k2 was 9.83 M⁻¹ s⁻¹.

**Q.** With Cl.NC(CCC(=O)NC(CSC(=O)N(O)c1ccc(Cl)cc1)C(=O)NCC(=O)OC1CCCC1)C(=O)OC1CCCC1 (stereo unspecified) as the compound, how does the TGI [2] read?
**A.** Its TGI is 5.3 µM.

**Q.** What about the Rate constant [3] of the same compound?
**A.** Its Rate constant is 0.59 min⁻¹.

**Q.** And the GI50 [4]?
**A.** The GI50 was 3.4 µM.

**Q.** And the LC50 [5]?
**A.** Its LC50 is 8.3 µM.

**Q.** Which TGI [2] does the source give for CCOC(=O)CNC(=O)C(CSC(=O)N(O)c1ccc(Cl)cc1)NC(=O)CCC(N)C(=O)OCC.Cl (stereo unspecified) here?
**A.** The TGI was 27 µM.

**Q.** And the Rate constant [3]?
**A.** Its Rate constant is 0.1 min⁻¹.

**Q.** And the GI50 [4]?
**A.** Its GI50 is 7 µM.

**Q.** And the LC50 [5]?
**A.** The LC50 was 54 µM.

**Q.** Which k2 [1] does the source give for CCSC(=O)N(O)c1ccc(Cl)cc1 here?
**A.** The k2 was 5.83e-06 M⁻¹ s⁻¹.

Reference: ChEMBL document CHEMBL1132215, “A new method for rapidly generating inhibitors of glyoxalase I inside tumor cells using S-(N-aryl-N-hydroxycarbamoyl)ethylsulfoxides” (J Med Chem, 1999)
